NS3 helicase inh – blocks Hepatitis C virus NS3 helicase unwinding | inhibition, % at 10.9 µM | NS3 helicase DNA unwinding, Cy5 molecular beacon fluorescence | 290,000 compounds, 0.56% hits;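 active = inhibition above the mean of all tested compounds plus 3 SD, set per campaign, cut at about 35% in these data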;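 note: 0% = DMSO wells and 100% = thioflavine S control wells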
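Test system: hepatitis C virus NS3 helicase domain fragment enzyme. Also added: annealed dual-labelled DNA beacon duplex, ATP-started. Timing: 60 min unwinding reaction at 25 °C after ATP addition. Technique: Cy5 fluorescence. Measure: % inhibition of unwinding.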
PABP1 MLLE inh – inhibitors of microRNA-mediated deadenylation, human PABP1 MLLE binding; AID 588489; GST-MLLE / FITC-PAM2 fluorescence polarization; inhibition, % at 20 µM; 360,000 compounds, 0.36% hits; in the data active = inhibition above about 35%, passing the limit was not always enough;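 note: plate controls were DMSO wells with GST-MLLE for no effect and wells lacking GST-MLLE protein for full effect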
Target sequence (P11940 whole entry, looked up): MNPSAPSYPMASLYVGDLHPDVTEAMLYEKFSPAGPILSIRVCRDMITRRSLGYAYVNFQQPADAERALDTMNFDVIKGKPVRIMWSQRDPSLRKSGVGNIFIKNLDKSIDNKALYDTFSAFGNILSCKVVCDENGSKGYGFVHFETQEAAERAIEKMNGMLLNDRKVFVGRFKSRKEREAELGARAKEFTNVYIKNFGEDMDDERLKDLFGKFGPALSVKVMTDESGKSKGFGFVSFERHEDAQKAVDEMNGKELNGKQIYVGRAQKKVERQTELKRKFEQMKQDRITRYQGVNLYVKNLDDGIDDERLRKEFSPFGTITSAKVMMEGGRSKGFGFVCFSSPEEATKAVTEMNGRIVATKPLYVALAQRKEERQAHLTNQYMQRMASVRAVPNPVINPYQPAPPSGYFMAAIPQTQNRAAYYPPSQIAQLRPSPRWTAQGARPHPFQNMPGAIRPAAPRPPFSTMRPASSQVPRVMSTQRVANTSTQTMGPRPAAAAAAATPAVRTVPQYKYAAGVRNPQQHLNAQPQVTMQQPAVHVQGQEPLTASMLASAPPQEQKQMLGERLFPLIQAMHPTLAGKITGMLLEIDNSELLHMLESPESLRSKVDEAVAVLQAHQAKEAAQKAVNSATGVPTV
PABP FP inh – blocks human PABP binding to poly(A) RNA; 290,000 compounds, 1% hits; AID 2014; inhibition, % at 35 µM; fluorescence polarization;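 note: calls also rest on retests at 20 µM and on dose response follow-up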
core dimer inh – HCV core protein dimerization inhibition; TR-FRET GST/Flag-core106 dimerization, 1536-well; inhibition, % at 5 µM; 300,000 compounds, 0.33% hits; AID 1899;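 active = inhibition above the mean of all tested compounds plus 3 SD, set per screening campaign, cut at about 45% in these data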
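System: GST-tagged and Flag-tagged HCV core protein residues 1-106 / Input: core106 proteins, GST 13.5 nM and Flag 17 nM / Buffer or medium: KF-containing HEPES buffer, pH 7.45, DTT, CHAPS, BSA / Probe or stimulus: Eu-anti-GST and XL665-anti-Flag labelled anti-tag antibodies / Schedule: 4 h, 22.5 °C incubation / Technique: TR-FRET 671 and 617 nm emission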
eIF4H inh – inhibitors of RNA binding by human eIF4H; Q15056; eIF4H fluorescence polarization binding assay; inhibition, % at 35 µM; 290,000 compounds, 0.94% hits; AID 2012;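 note: calls also rest on retests at 20 µM and on dose response follow-up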
FID counter – counter-screen for HCV NS3 helicase inhibitors: DNA intercalator displacement. DNA fluorescent intercalator displacement, fluorescence. inhibition, % at 7.9 µM. 290,000 compounds, 0.17% hits. AID 1845; in the data active = inhibition above about 37%;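 note: 0% = vehicle and 100% = reference compound; higher means more ethidium bromide displaced from hairpin DNA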
* marks the source's active call; other numbers are inactive results; i = inactive; ? = inconclusive; . = no result shown; + = active, no number; ! = not active in a repeat. This is a sample that favours compounds with a hit; in the whole collection about 2% have one here. Unless noted, the rule behind the calls is not given here.

SMILES | NS3 helicase inh | PABP1 MLLE inh | PABP FP inh | core dimer inh | eIF4H inh | FID counter
COc1ccc(-c2csc(NC(=O)CSc3n[nH]c(N)n3)n2)cc1 | 2 | 37* | -11 | -1 | -7 | 0
CSCCC(NC(=O)c1ccccc1Cl)C(=O)NCCOc1ccc(C)cc1 (stereo unspecified) | . | -9 | . | . | . | .
Cn1c(CNC(=O)CCNC(=O)c2ccc(F)c(F)c2)cc(=O)n(C)c1=O | 1 | -1 | 0 | 5 | -4 | -6
O=C1CSC(=S)N1/N=C/c1ccc(O)c(O)c1O | 35 | 3 | 74* | 5 | 80* | -6
C[C@@H]1CN([C@H](C)CO)C(=O)c2cc(Br)cnc2O[C@@H]1CN(C)C(=O)c1ccccc1 | . | 0 | . | . | . | .
COc1ccc(C/C(N)=N/OC(=O)CCc2ccccc2)cc1 | -10 | 7 | 0 | -5 | -11 | -28
O=C(/C=C/c1ccc(Br)cc1)c1ccc(NC2=NCCCS2)cc1 | -94 | 12 | 13 | 0 | -4 | 37*
COc1ccc(N2C(=O)C(Cl)=C(N3CCN(Cc4ccccc4)CC3)C2=O)cc1 | 7 | 11 | 8 | . | 3 | 0
CCCCC1OC23CCCCC2C(C#N)(C#N)C1(C#N)C(=N)O3 (stereo unspecified) | 8 | 23 | -6 | -10 | ? | -3
Clc1ccc2oc(-c3ccccn3)nc2c1 | -4 | -24 | 58* | -1 | 16* | -5
O=[N+]([O-])c1ccc(Cl)c(S(=O)(=O)NCCc2ccccn2)c1 | . | 1 | . | . | . | .
Cc1ccc(-c2c3c([nH]c(=S)c2C#N)CCCC3)o1 | 31 | -42 | 65* | 19 | 56* | -16
Cc1ccc(CN2CCN(Cc3cc(=O)c4ccccc4[nH]3)CC2CCO)o1 (stereo unspecified) | -4 | 11 | 25 | -2 | 58* | -4
CCOc1ccc2[nH]c(SCC(=O)OC)c([N+](=O)[O-])c2c1 | -10 | 54* | 30* | -1 | 54* | 0
CC(=O)NC(c1ccccc1)c1nc(-c2cnc3ccccc3c2)cs1 (stereo unspecified) | . | -15 | . | . | . | .
O=C(c1cc(-c2cccc(Cl)c2)on1)N1CCCCCC1 | -10 | 7 | 1 | 9 | -5 | -30
COC(=O)[C@]1(Cc2ccccc2)N[C@H](c2ccc(-c3cc(C(C)=O)cs3)cc2)[C@@H]2C(=O)N(C)C(=O)[C@@H]21 | . | 1 | . | -23 | . | .
CCN(CC)c1ccc(SS(=O)(=O)O)cc1 | 1 | 43*! | 48 | -14 | 42 | 1
COc1ccccc1Nc1ncc(-c2cccs2)s1 | 2 | -24 | -3 | 50* | -9 | -2
COc1ccccc1N(Cc1ccccc1)S(=O)(=O)c1cccc(C(=O)N2CCCCC2)c1 | . | 9 | . | . | . | .
CCN(CC(=O)Nc1ccc(OC)cc1)C(=O)CSCc1c(C)noc1C | . | 158* | . | . | . | .
O=C1N2CCSC2=NC1(Nc1ccccn1)C(F)(F)F (stereo unspecified) | 3 | 29 | -6 | 4 | -6 | -6
CC(C)CNC1=CC(=O)CC(c2ccco2)C1 (stereo unspecified) | 33 | 6 | 92* | 23 | 108* | -15
O=C(OCc1cc(=O)n2c(n1)sc1ccccc12)c1ccc(O)cc1 | 30 | 1 | 5 | 50* | 79* | -21
COC(=O)C1CCN(c2ccc([N+](=O)[O-])cc2)CC1 | -5 | 0 | -5 | 0 | -10 | -2
SMILES | NS3 helicase inh | PABP1 MLLE inh | PABP FP inh | core dimer inh | eIF4H inh | FID counter
CC(=O)Nc1ccc(NC(=S)NC(=O)/C=C/c2ccco2)cc1 | 4 | 14 | 32 | 10 | 74* | -20
Cc1ccc(C=Nc2ccccc2C(N)=O)o1 | 6 | 2 | 10 | 5 | 3 | -1
NC(CO)(CO)COCc1ccccc1 | 14 | 10 | 130* | -1 | 68 | -1
COc1ccc(SC[C@H](C)CN2CC[C@H](C(C)(C)C)CCC2=O)cc1 | . | 40* | . | . | . | .
COc1ccc(CCNC(=O)c2cc3c(=O)n4ccccc4nc3n(Cc3ccco3)c2=N)cc1OC | -6 | -2 | 10 | 23 | 87* | -3
CC1=C(C(=O)N(C(C)C)C(C)C)CC(CC(=O)NCc2ccco2)C(=O)N1CCCN1CCCC1=O (stereo unspecified) | . | -1 | . | . | . | .
Cc1ccc2oc(-c3cccc(NC(=S)NC(=O)/C=C/c4ccco4)c3)nc2c1 | 11 | -7 | 6 | 57* | 48 | -14
COc1ccc(CCn2c(=N)c(S(=O)(=O)c3ccc(C)cc3)cc3c(=O)n4ccccc4nc32)cc1 | -7 | 79 | 28* | 15 | ? | -4
Cc1ccnc(SC2CC(=O)N(c3ccc([N+](=O)[O-])cc3)C2=O)n1 (stereo unspecified) | 4 | 39* | 2 | -4 | -6 | -3
C=CCn1c(CNC(=O)c2ccccc2F)nnc1SCC(=O)N1CCOCC1 | 15 | 0 | -4 | -7 | 2 | -6
O=C(NNC(=S)Nc1ccc(C(=O)O)c(O)c1)c1ccncc1 | . | -14 | . | . | . | .
COc1cc(OC)c(NC(=O)c2ccc3c(SCC(=O)O)c4c(nc3c2)CCCC4)cc1Cl | 30 | 1 | 12* | 47* | 81* | -26
CCc1ccc(-c2csc(NC(=O)C3=NN(c4ccccc4)C(=O)CC3)n2)cc1 | 10 | -18 | 56 | 42 | + | -11
C=CCN(CC=C)C(=S)NC(=O)c1ccc(OC)c(Br)c1 | -5 | 44* | -2 | -4 | 3 | -10
Cc1cc(C(=O)O)ccc1-n1c(C)cc(/C=C(/C#N)C(=O)Nc2ccccc2)c1C | 19 | 4 | 57* | 14 | 63* | -38
Cn1cc(-c2coc3c(C(=O)NCc4cccc(Cl)c4)cccc23)cn1 | . | -48 | . | . | . | .
Cc1cccn2c(=O)c3cc(C(=O)NCCN4CCOCC4)c(=N)n(CCCN4CCOCC4)c3nc12 | 19 | -1 | 28 | -11 | -7 | 79*
O=C(/C=C/c1ccco1)NC(=S)Nc1ccccc1N1CCOCC1 | 0 | 22 | -1 | -1 | 0 | -14
COc1ccccc1NC(=O)C1=C(C)NC(=O)NC1c1cc(C)cs1 (stereo unspecified) | -1 | -3 | 56* | 6 | 1 | -6
CC(=O)C1=C(O)C(=O)N(c2ccc(F)cc2)C1c1ccc(C)cc1 (stereo unspecified) | 16 | 3 | 6 | 5 | 5 | -14
CCCC(=O)OCCNc1cc(SCc2ccco2)c2nonc2c1[N+](=O)[O-] | 27 | 31 | + | 20 | 80* | 6
C#CCN1c2ccccc2Sc2cccnc21 | 5 | 0 | -9 | 1 | 11 | 5
O=c1[nH]c2cc3c(cc2cc1CN(Cc1cccnc1)Cc1nnnn1Cc1ccco1)OCCO3 | -3 | -14 | 89* | 9 | 71* | 11
O=C(O)c1ccc(O)c(O)c1 | 7 | -4 | 15 | -2 | 20 | -3
Cc1nnc(N2C(=O)C(O)=C(C(=O)c3ccco3)C2c2ccc(F)cc2)s1 (stereo unspecified) | 17 | 34 | -18 | 0 | ? | -3
CC(=O)Nc1ccc(SCC(=O)c2cc(C)n(-c3ccccc3F)c2C)cc1 | -17 | 40* | -10 | -2 | 2 | -29
CCCS(=O)(=O)NC(=O)C1(C)CCCN(C(=O)c2cccc(Cl)c2)C1 (stereo unspecified) | . | -8 | . | . | . | .

From PubChem
